Compound activity from PubChem.
T cruzi growth-1 – T. cruzi proliferation inhibition | T. cruzi beta-gal in NIH3T3, GalScreen luminescence, 90 h | inhibition, % at 8.34 µM | actives 5.9% (n = 77,000) | AID 624255;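 active means mean inhibition above about 93%, with at least 55% of replicates each passing it, limit read from the data, passing the limit was not always enough; inconclusive means only one of those two conditions holds; inactive means neither condition holds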
KDM4C inh – inhibitors of human demethylase GASC-1 KDM4C; Q9H3R0; AID 720574; actives 0.15% (n = 96,000); GST-KDM4C 2-372, H3K9me3 peptide, LANCE TR-FRET; inhibition, % at 12.5 µM;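 active means mean replicate inhibition above about 25%, with at least 55% of replicates also reaching it, limit read from the data, passing the limit was not always enough; inconclusive means only one of those two conditions met; inactive means neither condition met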
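System – N-terminal GST-fused human GASC-1 (KDM4C) fragment, residues 2-372 · Input – enzyme final amount 10 nM · Technique – LANCE TR-FRET, Eu antibody, ULight-streptavidin, EDTA, ex 340 nm, em 618/671 nm · Medium – HEPES buffer, pH 7.5, plus ascorbate · Incubation – enzyme reaction 30 min, then detection 60 min, both room temperature · Reagent – H3K9me3 peptide with Fe(II)/2OG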
IDH1 mut inh – blocks human IDH1 R132H reductase activity; O75874; diaphorase/resazurin fluorescence, 60 min; inhibition, % at 10 µM; actives 0.18% (n = 70,000); in the data active means inhibition above about 34%; inconclusive means no clear call, values can overlap the other calls; inactive means below about 11%;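 further: 0% = DMSO and 100% = no enzyme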
Target sequence (O75874 whole entry R132H): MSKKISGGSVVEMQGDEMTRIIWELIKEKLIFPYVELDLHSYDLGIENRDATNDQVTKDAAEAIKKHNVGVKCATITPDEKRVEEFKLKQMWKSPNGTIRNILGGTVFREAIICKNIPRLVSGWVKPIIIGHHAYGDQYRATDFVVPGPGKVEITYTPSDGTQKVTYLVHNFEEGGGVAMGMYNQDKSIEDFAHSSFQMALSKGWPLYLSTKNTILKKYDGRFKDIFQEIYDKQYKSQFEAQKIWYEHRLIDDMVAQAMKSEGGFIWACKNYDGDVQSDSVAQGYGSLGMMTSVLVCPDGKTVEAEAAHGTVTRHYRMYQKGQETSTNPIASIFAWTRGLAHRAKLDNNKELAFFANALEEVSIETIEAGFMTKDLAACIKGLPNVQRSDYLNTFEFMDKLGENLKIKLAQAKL
T cruzi growth-2 – blocks T. cruzi growth in NIH3T3 host cells; shares compounds with T cruzi growth-1; T. cruzi beta-gal in NIH3T3, GalScreen luminescence, 90 h; inhibition, % at 8.35 µM; actives 72% (n = 5,600);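 active means mean replicate inhibition above about 95% and at least 55% of replicates individually reaching it, limit read from the data; inconclusive means only one of the two criteria is met; inactive means neither criterion is met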
T cruzi growth-3 – Trypanosoma cruzi proliferation inhibition. AID 651740. actives 21% (n = 5,600). inhibition, % at 2.09 µM. T. cruzi beta-gal in NIH3T3, GalScreen luminescence, 90 h. shares compounds with T cruzi growth-1;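 active means mean inhibition above about 95%, with at least 55% of replicates also reaching it, limit read from the data; inconclusive means meets just one of the two conditions; inactive means meets neither condition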;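 further: plate controls were neutral control median for no effect and positive control median for full effect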
3T3 cytotox – cytotoxicity in mouse NIH/3T3 fibroblasts | shares compounds with T cruzi growth-1 | NIH/3T3 viability, CellTiter-Glo ATP luminescence, 90 h | cytotoxicity (signal decrease), % at 8.35 µM | actives 14% (n = 5,600) | AID 651742;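 active means mean signal decrease across replicates above about 35% based on untreated-well scatter, with enough replicates individually passing, limit read from the data; inconclusive means no rule stated though some were filed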;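 further: 0% = median of neutral control wells and 100% = median of positive control wells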
3T3 cytotox 2 – cytotoxicity in mouse NIH/3T3 fibroblasts | AID 651744 | actives 56% (n = 5,600) | NIH/3T3 viability, CellTiter-Glo ATP luminescence, 90 h | shares compounds with T cruzi growth-1 | inhibition, % at 24.9 µM;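 active means mean loss of cell viability signal at or above a set limit, and enough replicates individually reaching it; inconclusive means meets only the mean limit or only the replicate share; inactive means meets neither condition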;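 further: 0% = median of neutral control wells and 100% = median of positive control wells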
* = called active by the depositor; ? = inconclusive; nt = no result given. This is one part of a sample in which hits are shown more often than they occur.

SMILES	T cruzi growth-1	KDM4C inh	IDH1 mut inh	T cruzi growth-2	T cruzi growth-3	3T3 cytotox	3T3 cytotox 2
O=C(Nc1ccc(F)cc1)N1CCCCN2[C@H](C1)[C@H](c1ccc(C#CC3CC3)cc1)[C@@H]2CO	122*	-1	nt	100*	34	26	23
O=C(Nc1ccccc1Cl)N1C[C@H]2[C@@H](c3ccccc31)[C@@H](CO)N2Cc1ccccc1	73	-1	nt	nt	nt	nt	nt
Cc1noc(C)c1S(=O)(=O)Nc1ccc2c(c1)C(=O)N([C@H](C)CO)C[C@H](C)[C@@H](CN(C)Cc1ccc(C(F)(F)F)cc1)O2	23	0	1	nt	nt	nt	nt
COc1ccc(C#Cc2cnc3c(c2)C(=O)N([C@H](C)CO)C[C@H](C)[C@H](CN(C)C(C)=O)O3)cc1	110*	0	0	90	-18	21	34*
O=C(c1ccc(F)cc1)N1CCCCN2[C@H](C1)[C@@H](c1ccc(-c3ccccc3)cc1)[C@@H]2CO	67	0	nt	nt	nt	nt	nt
COc1ccc(CN(C)C[C@H]2Oc3ccc(NS(=O)(=O)c4ccc(C)cc4)cc3CC(=O)N([C@@H](C)CO)C[C@H]2C)cc1	nt	1	2	nt	nt	nt	nt
COc1ccc(NC(=O)CSc2nc3sc4c(c3c(=O)n2-c2ccccc2)CCCC4)c([N+](=O)[O-])c1	nt	nt	0	nt	nt	nt	nt
C[C@@H]1CN([C@H](C)CO)S(=O)(=O)c2ccc(C#CCN(C)C)cc2O[C@H]1CN(C)Cc1ccccc1F	110*	8	0	106*	87	61*	106*
CCCC#Cc1ccc2c(c1)O[C@H](CN(C)C(=O)Nc1ccccc1F)[C@H](C)CN([C@H](C)CO)S2(=O)=O	nt	-1	nt	nt	nt	nt	nt
CCOC(=O)c1c(NC(=S)N(C)Cc2c(C)nn(C)c2C)sc2c1CCCCCC2	nt	nt	-1	nt	nt	nt	nt
CC(C)CC#Cc1ccc2c(c1)O[C@@H](CN(C)C(=O)c1cccnc1)[C@H](C)CN([C@@H](C)CO)S2(=O)=O	94	0	10	nt	nt	nt	nt
CN1C[C@H](O)COC[C@@H]2O[C@@H](CC(=O)N3CCN(c4ccccc4)CC3)CC[C@H]21	?	0	nt	102*	27	4	-6
C[C@@H](O)C#Cc1ccc([C@H]2[C@H]3CN(C(=O)c4ccncc4)CCCCN3[C@H]2CO)cc1	?	0	nt	?	-7	7	13
O=S(=O)(c1ccccc1F)N1CCCCN2[C@H](CO)[C@H](c3ccc(-c4ccncc4)cc3)[C@H]2C1	102*	-1	nt	105*	35	9	0
O=C(NCc1ccccn1)c1ccccc1O	nt	nt	1	nt	nt	nt	nt
O=C(CSc1nc(O)cc(=O)n1-c1ccccc1)N1CCc2ccccc21	nt	nt	-1	nt	nt	nt	nt
C[C@@H]1CN([C@@H](C)CO)S(=O)(=O)c2ccc(-c3cccc(F)c3)cc2O[C@H]1CN(C)S(=O)(=O)c1ccccc1	122*	-1	0	99*	106*	58*	49*
COc1cc(-c2nc3ccccc3s2)cc(Br)c1OCC(N)=O	nt	nt	0	nt	nt	nt	nt
Cc1ccc(S(=O)(=O)N(C)C[C@H]2Oc3c(cccc3N(C)C)C(=O)N([C@H](C)CO)C[C@H]2C)cc1	-21	0	0	nt	nt	nt	nt
C[C@H](CO)N1C[C@H](C)[C@@H](CN(C)C(=O)Nc2cccc3ccccc23)OCCCC[C@H](C)Oc2ccc(NC(=O)Nc3ccccc3)cc2C1=O	55	1	1	nt	nt	nt	nt
COc1ccc(NC(=O)Nc2ccc3c(c2)C(=O)N([C@@H](C)CO)C[C@@H](C)[C@H](CN(C)C(=O)Nc2ccc(F)cc2)OCCCC[C@H](C)O3)cc1	nt	-1	0	nt	nt	nt	nt
Cc1ccc(S(=O)(=O)Nc2ccccc2-c2nc3ccccc3c(=O)o2)cc1	nt	nt	0	nt	nt	nt	nt
O=C(Nc1ccc(Br)cc1)c1ccc(NS(=O)(=O)c2cccc3cccnc23)cc1	nt	nt	1	nt	nt	nt	nt
C[C@@H]1CN([C@@H](C)CO)C(=O)c2cc(NC(=O)NC3CCCCC3)ccc2O[C@@H](C)CCCCO[C@H]1CN(C)Cc1ccncc1	16	14	nt	nt	nt	nt	nt
C[C@H]1CN([C@@H](C)CO)S(=O)(=O)c2ccc(-c3ccc(F)cc3)cc2O[C@@H]1CN(C)Cc1cccc(F)c1	71	-2	nt	nt	nt	nt	nt
SMILES	T cruzi growth-1	KDM4C inh	IDH1 mut inh	T cruzi growth-2	T cruzi growth-3	3T3 cytotox	3T3 cytotox 2
O=C(NC1CCCC1)N1CCCCN2[C@H](CO)[C@H](c3ccc(/C=C/c4ccccc4)cc3)[C@H]2C1	110*	0	nt	100*	117*	24	104*
O=C(C[C@H]1CC[C@@H]2[C@H](COC[C@H](O)CN2CCC(F)(F)F)O1)N1CCC(Cc2ccccc2)CC1	53	-1	nt	nt	nt	nt	nt
COc1ccc(C#Cc2cnc3c(c2)C(=O)N([C@@H](C)CO)C[C@H](C)[C@@H](CN(C)C(=O)Nc2cccc(OC)c2)O3)cc1	42	-4	nt	nt	nt	nt	nt
CC(C)CC#Cc1cnc2c(c1)C(=O)N([C@@H](C)CO)C[C@@H](C)[C@H](CN(C)Cc1ccc(F)cc1)O2	?	5	0	104*	32	25	105*
Cc1ccccc1S(=O)(=O)N1C[C@H](O)COC[C@@H]2O[C@@H](CC(=O)N3CCN(C)CC3)CC[C@H]21	1	-2	nt	nt	nt	nt	nt
COCC#Cc1ccc([C@H]2[C@@H](CO)N3CCCCN(S(=O)(=O)c4ccccc4F)C[C@@H]23)cc1	107*	0	nt	106*	73	7	20
COc1ccc(CCNC(=O)C2OCCc3ccccc32)cc1OC (stereo unspecified)	nt	nt	0	nt	nt	nt	nt
CCC(=O)N1CC(=O)N2[C@@H](CO)[C@H](c3ccc(-c4ccncc4)cc3)[C@@H]2C1	nt	5	nt	nt	nt	nt	nt
COC(=O)C[C@@H]1C[C@@H]2c3cc(N(C)C)ccc3O[C@@H]2[C@H](CO)O1	91	nt	-3	nt	nt	nt	nt
CNC[C@@H]1Oc2ccc(NC(=O)NC3CCCCC3)cc2CC(=O)N([C@H](C)CO)C[C@H]1C	119*	0	0	22	-25	10	-13
Cc1noc(C)c1S(=O)(=O)Nc1ccc2c(c1)C(=O)N([C@@H](C)CO)C[C@@H](C)[C@H](CN(C)C(=O)Nc1ccc(C(F)(F)F)cc1)OCCCC[C@@H](C)O2	106	0	2	nt	nt	nt	nt
COC(=O)C[C@@H]1C[C@@H]2c3cc(NC(=O)Nc4ccc(OC)cc4)ccc3O[C@@H]2[C@@H](CO)O1	nt	1	nt	nt	nt	nt	nt
CN1C(=O)c2cc(NS(=O)(=O)c3ccc(Cl)cc3)ccc2OC[C@H]2O[C@@H](CC(=O)N3CCc4ccccc4C3)CC[C@H]21	49	0	nt	nt	nt	nt	nt
